Data from ChEMBL document CHEMBL1145131, “Structure-based design, synthesis, and biological evaluation of irreversible human rhinovirus 3C protease inhibitors. 8. Pharmacological optimization of orally bioavailable 2-pyridone-containing peptidomimetics” (J Med Chem, 2003).
≈ marks a conversion by molar mass, not a printed value.

Tests used:
[1] = target: T1, Human rhinovirus A protease (Human rhinovirus sp.) (UniProt Q4U254);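 further: inhibition of the human rhinovirus 3C protease enzyme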
T1 sequence (whole entry): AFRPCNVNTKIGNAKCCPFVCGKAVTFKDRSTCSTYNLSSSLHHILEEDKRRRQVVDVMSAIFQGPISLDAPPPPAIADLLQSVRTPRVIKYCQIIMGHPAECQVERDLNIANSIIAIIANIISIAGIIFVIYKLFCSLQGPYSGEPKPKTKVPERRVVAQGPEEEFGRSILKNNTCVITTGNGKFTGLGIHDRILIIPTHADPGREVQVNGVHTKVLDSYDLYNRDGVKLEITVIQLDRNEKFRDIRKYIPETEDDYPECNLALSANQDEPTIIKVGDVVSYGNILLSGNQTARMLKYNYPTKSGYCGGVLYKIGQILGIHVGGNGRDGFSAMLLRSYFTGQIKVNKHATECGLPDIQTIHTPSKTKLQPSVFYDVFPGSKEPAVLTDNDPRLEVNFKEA

Caco-2 = conditions: Homo sapiens
[2] = Compound was tested for plasma concentration in dogs 7 hours after oral administration (30 mg/kg); assay type: ADME, organism-based, Canis lupus familiaris; conditions: dog
Outline: (§1)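 Male beagle dogs (BW ~9.3 kg, n = 3), single oral dose of 30 mg/kg. Vehicle was 80:20 propylene glycol:sterile water (15.0 mg/mL) or, in some studies, a 0.5% carboxymethyl cellulose suspension. Blood sampled up to 24 h. Plasma level at 7 h determined by LCMS. Noncompartmental analysis of individual concentration-time profiles.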

[3] = Half-life upon exposure to human plasma; assay type: ADME, organism-based
Outline: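 Pooled heparinized human plasma (10 donors) or 100 mM potassium phosphate pH 7.4 buffer (n = 3 each), spiked to final 25 μM compound from acetonitrile stock. Incubated at 37 °C for 1–3 h with regular sampling. Protein precipitated with acetonitrile, then LC quantification against a 0.05–40 μg/mL standard curve. Half-life by linear regression of mean concentration-time data.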

[4] = Compound was tested in vitro for loss of compound after 30 min exposure to liver microsomes of dog at 25 uM concentration; assay type: ADME, organism-based, Canis lupus familiaris; conditions: read-out: Metabolism
Outline: (§2)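 Pooled liver microsomes (dog, monkey or human; 1 mg/mL, 6–8 livers) with 2 mM NADPH in 100 mM potassium phosphate, pH 7.4, preincubated 1 min at 37 °C. Started with 25 μM compound, run 30 min, quenched with acetonitrile. Time-zero controls quenched before compound addition. Remaining compound by reversed-phase HPLC at 215 nm. Reported as % metabolized.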

[5] = Thermodynamic aqueous solubility was determined; assay type: physicochemical; conditions: buffer
Outline: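 1–2 mg compound stirred in 1 mL of pH 7.0, 50 mM phosphate buffer at room temperature for 4 h. Filtered through a 0.45 μm filter. Filtrate concentration determined by HPLC against a standard of known concentration.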

[6] = Compound was tested in vitro for loss of compound after 30 min exposure to liver microsomes of human at 25 uM concentration; assay type: ADME, organism-based; conditions: read-out: Metabolism
Outline: as §2

Enterovirus [7] = experiment: In vitro anti-rhinoviral activity against human rhinovirus serotypes 2,3,9,14,16,25 and 39; assay type: functional, organism-based
[8] = Compound was tested for plasma concentration in dogs 7 hours after oral administration (30 mg/kg) in experiment 2; assay type: ADME, organism-based, Canis lupus familiaris; conditions: dog
Outline: as §1

[9] = Compound was tested for human plasma protein binding; assay type: ADME, cell-free
Outline: (§3)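 Ultrafiltration binding. Compound added from 1 mM and 0.1 mM stocks into heparinized dog or human plasma or pH 7.4 phosphate buffer, giving final 1 and 10 μM. Incubated 1 h at 37 °C, then centrifugal ultrafiltration. Filtrate and whole plasma quantified by LCMS with internal standard. % free = filtrate/whole plasma × 100. Three replicates per species per concentration.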

[10] = Compound was tested in vitro for loss of compound after 4 hours exposure to hepatocytes of human at 25 uM concentration; assay type: ADME, organism-based, Hepatocyte; conditions: read-out: Metabolism
[11] = Compound was tested in vitro for loss of compound after 4 hours exposure to hepatocytes of monkey at 25 uM concentration; assay type: ADME, cell-based, Hepatocyte; conditions: simiiformes, read-out: Metabolism
Canis familiaris = organism: Canis familiaris; experiment: Compound was tested for plasma protein binding of dog; assay type: ADME, organism-based, Canis lupus familiaris
Outline: as §3

[12] = Compound was tested for plasma concentration in CM-monkeys 7 hours after oral administration (50 mg/kg); assay type: ADME, organism-based, Macaca fascicularis; conditions: cynomolgus monkey
Outline: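 Male CM-monkeys (BW ~3.9 kg, n = 3), single oral dose of 50 mg/kg in 80:20 propylene glycol:sterile water at 15.0 mg/mL. Blood sampled periodically up to 24 h post-dose. Plasma concentration at 7 h measured by LCMS. Parameters from noncompartmental analysis of individual concentration-time data.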

[13] = Compound was tested in vitro for loss of compound after 4 hours exposure to hepatocytes of dog at 25 uM concentration; assay type: ADME, organism-based, Canis lupus familiaris, Hepatocyte; conditions: read-out: Metabolism
[14] = Compound was tested for plasma concentration in dogs 7 hours after oral administration (30 mg/kg) in experiment 1; assay type: ADME, organism-based, Canis lupus familiaris; conditions: dog
Outline: as §1

Enterovirus [15] = experiment: In vitro antirhinoviral activity against human rhinovirus serotypes 9,14 and 25; assay type: functional, organism-based
Enterovirus [16] = experiment: In vitro antirhinoviral activity against human rhinovirus serotypes 2, 3, 9, 14, 16 and 39 (mean)
[17] = Compound was tested in vitro for loss of compound after 2 hours exposure to hepatocytes of dog at 25 uM concentration; assay type: ADME, organism-based, Canis lupus familiaris, Hepatocyte; conditions: read-out: Metabolism
[18] = Compound was tested in vitro for loss of compound after 2 hours exposure to hepatocytes of monkey at 25 uM concentration; assay type: ADME, cell-based, Hepatocyte; conditions: simiiformes, read-out: Metabolism
[19] = Compound was tested in vitro for loss of compound after 2 hours exposure to hepatocytes of human at 25 uM concentration; assay type: ADME, organism-based, Hepatocyte; conditions: read-out: Metabolism
[20] = Compound was tested in vitro for loss of compound after 30 min exposure to liver microsomes of monkey at 25 uM concentration; assay type: ADME, Microsome; conditions: simiiformes, read-out: Metabolism
Outline: as §2

[21] = Compound was tested in vitro for loss of compound after 2 hours exposure to hepatocytes of monkey at 5 uM concentration; assay type: ADME, cell-based, Hepatocyte; conditions: simiiformes, read-out: Metabolism
Enterovirus [22] = experiment: In vitro antirhinoviral activity mean against human rhinovirus serotypes 2, 3, 9, 14, 16 and 25

SMILES | K obs / 1 [1] [M⁻¹ s⁻¹] | Papp (Caco-2) | half-life [3] [h] | metabolised at 0.5 h, 25 µM [4] [%] | solubility thermodynamic [5] [µg/mL] | metabolised at 0.5 h, 25 µM [6] [%] | EC50 (Enterovirus [7]) [nM] | further results
C#CC[C@@H](C(=O)N[C@H](/C=C/C(=O)OC1CCC1)C[C@@H]1CCNC1=O)n1cccc(NC(=O)c2cc(C)on2)c1=O | 207000 | 14 10e-6 cm s-1 | 3.3 | 53 | 25 (≈ 45.5 µM) | 52 | 90 | concentration at 7 h [2]: 73 nM
Cc1cc(C(=O)Nc2cccn([C@@H](Cc3ccc(F)c(F)c3)C(=O)N[C@H](/C=C/C(=O)OC(C)C)C[C@@H]3CCNC3=O)c2=O)no1 |  | 36 10e-6 cm s-1 | 9.7 | 57 | 21 (≈ 33.6 µM) | 56 | 78 | concentration at 7 h [8]: 959 nM; Free [9]: 9%; metabolised at 4 h, 25 µM [10]: 87%; metabolised at 4 h, 25 µM [11]: 92%; Free (Canis familiaris): 19%; concentration at 7 h [12]: 12 nM; metabolised at 4 h, 25 µM [13]: 16%; concentration at 7 h [14]: 815 nM
CC[C@@H](C(=O)N[C@H](/C=C/C(=O)OC1CCCCC1)C[C@@H]1CCNC1=O)n1cccc(NC(=O)c2cc(C)on2)c1=O | 23000 |  |  |  |  |  |  | EC50 (Enterovirus [15]): 313 nM
C#CC[C@@H](C(=O)N[C@H](/C=C/C(=O)OC1CCCCCC1)C[C@@H]1CCNC1=O)n1cccc(NC(=O)c2cc(C)on2)c1=O | 47000 |  |  |  |  |  |  | EC50 (Enterovirus [15]): 812 nM
CC[C@@H](C(=O)N[C@H](/C=C/C(=O)OC(C)(C)C)C[C@@H]1CCNC1=O)n1cccc(NC(=O)c2cc(C)on2)c1=O | 45100 |  |  |  |  |  | 405 | 
C#CC[C@@H](C(=O)N[C@H](/C=C/C(=O)OC1CCCC1)C[C@@H]1CCNC1=O)n1cccc(NC(=O)c2cc(C)on2)c1=O | 186000 | 36 10e-6 cm s-1 | 12.5 | 76 | 15 (≈ 26.6 µM) | 59 | 174 | Free [9]: 7%; concentration at 7 h [2]: 160 nM; Free (Canis familiaris): 20%
C#CC[C@@H](C(=O)N[C@H](/C=C/C(=O)OC(C)(C)C)C[C@@H]1CCNC1=O)n1cccc(NC(=O)c2cc(C)on2)c1=O | 60500 |  |  |  |  |  | 361 | 
CCOC(=O)c1ccc(OCCC2CCN(c3ccc(C)nn3)CC2)cc1 [PIRODAVIR] |  |  |  |  |  |  |  | EC50 (Enterovirus [16]): 31 nM
C#CC[C@@H](C(=O)N[C@H](/C=C/C(=O)OCc1ccccc1)C[C@@H]1CCNC1=O)n1cccc(NC(=O)c2cc(C)on2)c1=O | 300000 | 18 10e-6 cm s-1 | 4.3 | 67 | 22 (≈ 37.6 µM) | 52 | 36 | Free [9]: 13%; metabolised at 2 h, 25 µM [17]: 61%; metabolised at 2 h, 25 µM [18]: 69%; concentration at 7 h [2]: 563 nM; Free (Canis familiaris): 25%; concentration at 7 h [12]: 3 nM; metabolised at 2 h, 25 µM [19]: 51%
C#CC[C@@H](C(=O)N[C@H](/C=C/C(=O)OCC(C)(C)C)C[C@@H]1CCNC1=O)n1cccc(NC(=O)c2cc(C)on2)c1=O | 128000 |  |  |  |  |  | 276 | 
CC[C@@H](C(=O)N[C@H](/C=C/C(=O)OC1CCCCCC1)C[C@@H]1CCNC1=O)n1cccc(NC(=O)c2cc(C)on2)c1=O | 15000 |  |  |  |  |  |  | 
CC[C@@H](C(=O)N[C@H](/C=C/C(=O)OC(C)C)C[C@@H]1CCNC1=O)n1cccc(NC(=O)c2cc(C)on2)c1=O | 36000 |  |  |  |  |  |  | EC50 (Enterovirus [15]): 322 nM
C#CC[C@@H](C(=O)N[C@H](/C=C/C(=O)OCC)C[C@@H]1CCNC1=O)n1cccc(NC(=O)c2cc(C)on2)c1=O [IMOCITRELVIR] | 223000 | 6 10e-6 cm s-1 | 6.6 | 45 | 377 (≈ 720 µM) | 40 | 58 | Free [9]: 34%; metabolised at 2 h, 25 µM [17]: 12%; metabolised at 2 h, 25 µM [18]: 79%; concentration at 7 h [2]: 248 nM; Free (Canis familiaris): 54%; concentration at 7 h [12]: 57 nM; metabolised at 2 h, 25 µM [19]: 85%; metabolised at 0.5 h, 25 µM [20]: 55%
CC[C@@H](C(=O)N[C@H](/C=C/C(=O)OCC(C)(C)C)C[C@@H]1CCNC1=O)n1cccc(NC(=O)c2cc(C)on2)c1=O | 38200 |  |  |  |  |  | 310 | 
Cc1cc(CCCOc2c(C)cc(-c3noc(C(F)(F)F)n3)cc2C)on1 [PLECONARIL] |  |  |  |  |  |  | 136 | 
CCOC(=O)/C=C/[C@H](C[C@@H]1CCNC1=O)NC(=O)[C@H](CC)n1cccc(NC(=O)c2cc(C)on2)c1=O | 170000 | 5 10e-6 cm s-1 | 5.6 | 37 | 38 (≈ 74 µM) | 61 | 47 | concentration at 7 h [8]: < 10 nM; metabolised at 2 h, 25 µM [17]: 14%; concentration at 7 h [12]: 896 nM; metabolised at 2 h, 5 µM [21]: 76%; metabolised at 2 h, 25 µM [19]: 82%; metabolised at 0.5 h, 25 µM [20]: 61%; concentration at 7 h [14]: 682 nM
CC[C@@H](C(=O)N[C@H](/C=C/C(=O)OCc1ccccc1)C[C@@H]1CCNC1=O)n1cccc(NC(=O)c2cc(C)on2)c1=O | 210000 | 11 10e-6 cm s-1 | 2.5 | 69 | 41 (≈ 71.2 µM) | 56 | 64 | Free [9]: 8%; metabolised at 2 h, 25 µM [17]: 55%; concentration at 7 h [2]: 156 nM; Free (Canis familiaris): 20%; metabolised at 2 h, 25 µM [19]: 27%
CCOC(=O)/C=C/[C@H](C[C@@H]1CCNC1=O)NC(=O)[C@H](Cc1ccc(F)c(F)c1)n1cccc(NC(=O)c2cc(C)on2)c1=O |  | 35 10e-6 cm s-1 | 1.4 | 57 | 25 (≈ 40.9 µM) | 81 | 11 | metabolised at 2 h, 25 µM [19]: 94%
CC[C@@H](C(=O)N[C@H](/C=C/C(=O)OC1CCC1)C[C@@H]1CCNC1=O)n1cccc(NC(=O)c2cc(C)on2)c1=O | 170000 | 10 10e-6 cm s-1 | 9.2 | 46 | 192 (≈ 356 µM) | 49 | 76 | Free [9]: 33%; concentration at 7 h [2]: 222 nM; Free (Canis familiaris): 42%
C#CC[C@@H](C(=O)N[C@H](/C=C(\C)C(=O)OCC)C[C@@H]1CCNC1=O)n1cccc(NC(=O)c2cc(C)on2)c1=O | 12500 |  |  |  |  |  | 1460 | 
C#CC[C@@H](C(=O)N[C@H](/C=C/C(=O)OC1CCCCC1)C[C@@H]1CCNC1=O)n1cccc(NC(=O)c2cc(C)on2)c1=O | 34000 |  |  |  |  |  |  | EC50 (Enterovirus [15]): 406 nM
C#CC[C@@H](C(=O)N[C@H](/C=C/C(=O)OC(C)C)C[C@@H]1CCNC1=O)n1cccc(NC(=O)c2cc(C)on2)c1=O | 100000 |  |  |  |  |  |  | EC50 (Enterovirus [22]): 174 nM
